# Measured values published in publication PMC5912934 (ChemMedChem, 2017).
# Key:
# female nude mice = experiment: Maximum tolerated dose assay; format: in vivo
# HeLa cells = conditions: read-out: IC50 against HeLa cells; cited from earlier work
# [1] = test system: various cancer cell lines; experiment: Cancer cell line screening, all cell lines together; format: cell-based, human; conditions: for IC50: Homo sapiens, read-out: IC50 in cancer cell lines, lowest value
# Stability in human serum = format: in vitro ADME; conditions: pooled human serum, up to 24 hours
# Method in brief: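 The test compound came from a 1 mg/mL anhydrous DMSO stock and was incubated in pooled human serum […]. It followed the same workflow as the buffer test. Timed aliquots were taken up to 24 h and compared by TLC against a verified standard. Aliquots were then extracted with two chloroform portions, the solvent was removed, and the residue was analysed by 1H NMR to verify TLC.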
# [2] = Aqueous benchtop stability in phosphate buffer; format: physicochemical; conditions: 25 μg/mL, pH 5.0, 7.0 and 7.5, room temperature, up to 24 hours
# Method in brief: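 Test compound at 1 mg/mL in anhydrous DMSO (stock) was spiked into phosphate buffer at 25 μg/mL, at pH 5.0, 7.0 and 7.5, and stirred at room temperature. Aliquots were taken at 0, 0.25, 0.5, 1, 4, 8 and 24 h and checked by TLC against a verified standard. Aliquots were then extracted twice with chloroform, and the residue was examined by 1H NMR to confirm the TLC findings.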
# [3] = test system: MOLM-14 acute monocytic leukemia cells; experiment: IC50 proliferation assay; format: cell-based; conditions: Homo sapiens, MOLM-14, 72 h, read-out: MOLM14 cancer cell line activity (IC50)
# Method in brief: (§1)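 Cells were grown at 37 °C in 5% CO2 in RPMI 1640 or DMEM with 10% heat-inactivated FBS and 1% glutamine, then seeded in 96-well plates the afternoon before treatment. About 18 h later, the test compound was semi-serially diluted in DMSO, then in growth medium, and added. After 72 h, WST-1 was added and plates were read after a further 4 h at 37 °C. Assays were run in triplicate.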
# [4] = test system: A549 adenocarcinomic human alveolar basal epithelial cells; experiment: IC50 proliferation assay; format: cell-based; conditions: A549, 72 h, read-out: A549 cancer cell line activity (IC50)
# Method in brief: as §1
# [5] = Mouse model pharmacokinetic study; conditions: in vivo, 10 mg/kg
# Method in brief: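 Mouse plasma was analysed by a validated LC/MS/MS assay. Proteins were precipitated with an equal volume of acetonitrile after adding an internal standard (a related analogue, final 1000 ng/mL), then vortexed 10 min and centrifuged at 14,000 rpm. Standard ranges were 1–1,000 ng/mL for parent and 10–10,000 ng/mL for prodrug. Separation used a C18 column with a 0.1% formic acid/acetonitrile gradient at 1 mL/min. Detection was positive electrospray on a triple quadrupole.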
# Mouse plasma stability = format: in vitro ADME
# Method in brief: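 Mouse plasma was spiked with 500 ng/mL prodrug and assayed for both prodrug and parent at 0, 5, 15, 30, 45, 60 and 90 min. Conversion was expressed as analyte counts to avoid differences between the two standard curves.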
# γ-H2Ax in MOLM-14 cells = experiment: Gamma-H2Ax DNA damage assay in MOLM-14 cells; format: cell-based, human; conditions: MOLM-14 cells grown in 0.5 and 4 μM for 24 hours
# Method in brief: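 MOLM-14 cells were seeded the evening before at 1×10^5 cells/mL in RPMI 1640/10% FBS. Controls were DMSO and 6.0 Gy gamma irradiation (collected after 1 h); treated cells were collected after 24 h. Cells were washed in PBS/2% serum, cytospun at 1.5×10^5 cells/slide, fixed 15 min in 4% PFA, permeabilised (Triton X-100 buffer), and blocked overnight in 10% FBS/PBS/0.1% Triton. Staining used anti-γ-H2Ax plus DyLight anti-mouse secondary with DAPI mount; slides were examined by fluorescence microscopy.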
# [6] = Aqueous benchtop stability at CCPC; format: physicochemical; conditions: LC/MS; for deviation of recovered from expected concentration in aqueous solution: 5-500 ng/mL in 1:1 acetonitrile/Millipore H2O
# Method in brief: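 Prodrug and its parent were spiked at 5, 12.5, 25, 50, 125, 250 and 500 ng/mL into 1:1 acetonitrile/Millipore water. Both analytes were measured by LC/MS. Concentrations were quantified against a previously constructed calibration curve at the same concentrations.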
IC50 [1],SMILES,IC50 (HeLa cells),stability in human serum (Stability in human serum),aqueous stability in phosphate buffer [2],deviation of recovered from expected concentration in aqueous solution [6],also measured
≥ 0.014 µM,"Clc1nc(Cl)c2[nH]ccc2n1 [Compound 5, 2,4-Dichloro-5H-pyrrolo[3,2-d]pyrimidine]",19 ± 3 µM,,,,IC50 [3]: 9.5 ± 3.1 µM; IC50 [4]: 14.5 ± 3.5 µM
≥ 0.014 µM,"Clc1nc(Cl)c2[nH]cc(I)c2n1 [Compound 7, 2,4-Dichloro-7-iodo-5H-pyrrolo[3,2-d]pyrimidine]",,stable,stable,≤ 5.7%,"time to little to no detection of the compound in mouse plasma [5]: ≤ 70 min; deviation in plasma over the time frame investigated (Mouse plasma stability; mouse plasma, 0-90 minutes): 5.7%; stability in plasma (Mouse plasma stability; mouse plasma, time frame investigated (0-90 minutes)): excellent stability; DNA damage (γ-H2Ax staining) (γ-H2Ax in MOLM-14 cells): significant DNA damage"
,"Clc1nc(Cl)c2c(n1)c(I)cn2COCc1ccccc1 [Compound 8, 5-((Benzyloxy)methyl)-2,4-dichloro-7-iodo-pyrrolo[3,2-d]pyrimidine]",,,,,"decrease of activity compared to the parent ([1]; fold, versus parent 7, Table 1 cell lines): ten-fold"
,"Cc1ccc(S(=O)(=O)n2cc(I)c3nc(Cl)nc(Cl)c32)cc1 [Compound 9, 2,4-Dichloro-7-iodo-5-tosyl-pyrrolo[3,2-d]pyrimidine]",,,stable,15.8%,"increase in maximum tolerated dose compared to parent compound 7 (female nude mice; fold, versus 7): four-fold; time to undetectable in biological media (Mouse plasma stability; biological media (Figure 4, mouse plasma)): ≤ 1 hour; conversion of 9 to 7 in mouse plasma (Mouse plasma stability; mouse plasma spiked with 500 ng/mL, 0-90 minutes): Significant conversion; hydrolysis of 9 to 7 in aqueous solution ([6]; 1:1 acetonitrile/Millipore H2O): no observed hydrolysis"

SMILES,IC50 [1],IC50 (HeLa cells),stability in human serum (Stability in human serum),aqueous stability in phosphate buffer [2],deviation of recovered from expected concentration in aqueous solution [6],also measured
"Clc1nc(Cl)c2[nH]cc(Br)c2n1 [Compound 6, 7-Bromo-2,4-dichloro-5H-pyrrolo[3,2-d]pyrimidine]",≥ 0.014 µM,0.92 ± 0.04 µM,stable,stable,,"toxicity relative to 7 (female nude mice; female, nude, mouse, in vivo): 2 fold"
